Test [1] has as its system Canis familiaris. Nature of the test: Saluretic activity in the dog measured as concentration of Na+ in urinary excretion (2 animals/dose) at (dose 1.56 mg/Kg, perorally). Type of test: functional, Canis lupus familiaris, Urine. An outline of the steps: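 Male beagles trained to rest on a table and to accept stomach tube and catheter. Food withdrawn 24 h before, tap water ad libitum. Bladder emptied by catheter, then 20 mL/kg tap water by stomach tube. Catheterized hourly up to 8 h with 4 mL/kg water orally each time; first 2 h urine served as control. Oral dosing after second catheterization. Pooled 1–6 h urine; Na⁺/K⁺ by flame photometry, Cl⁻ argentometrically.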

The species entered for test [2] is Rattus norvegicus. Put plainly: Saluretic activity in the rat measured as concentration of Na+ in urine. Type of test: functional. An outline of the steps:
(§1)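 Rats deprived of food 24 h, water ad libitum, dosed 50 mg/kg by stomach tube as suspension in 2% starch, no extra water load. Groups of three in diuresis funnels; urine over first 5 h collected. Na⁺ and K⁺ by flame photometry, Cl⁻ argentometrically; expressed as mequiv/kg.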

Test [3] deals with Canis familiaris. Put plainly: Diuretic activity in the dog (2 animals/dose) at (dose 1.56 mg/Kg), when administered perorally. In kind it is functional, Canis lupus familiaris, Urine. In outline: (§2)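 Trained male beagles, fasted 24 h with tap water ad libitum. Bladder emptied by catheter, then 20 mL/kg tap water by stomach tube, with 4 mL/kg water at each hourly catheterization up to 8 h. The first 2 h of urine served as control. Oral dosing came after the second catheterization, and 1–6 h urine was pooled. Na⁺ and K⁺ were measured by flame photometry, Cl⁻ argentometrically, in mequiv/kg.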

Test [4] relates to Canis familiaris. Put plainly: Salidiuretic activity in the dog measured as concentration of K+ in urinary excretion (2 animals/dose) at (dose 1.56 mg/Kg, perorally). Type of test: functional, Canis lupus familiaris, Urine. In outline: (§3)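 Male beagles trained to the procedures, food withdrawn 24 h before, tap water ad libitum. Bladder emptied by catheter, then 20 mL/kg tap water by stomach tube, plus 4 mL/kg orally at each hourly catheterization up to 8 h. The first 2 h of urine served as control. Compound given orally after the second catheterization. Urine from 1–6 h post-dose pooled; Na⁺ and K⁺ by flame photometry, Cl⁻ argentometrically, in mequiv/kg.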

Test [5] is filed under the species Rattus norvegicus. Put plainly: Diuretic activity in the rats, determined by a modified Lipschitz test. In kind it is functional, Urine. In outline: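 Modified Lipschitz test: rats deprived of water 24 h, grouped in threes of similar weight in diuresis funnels. Oral dose of 50 mg/kg, suspended in 2% starch solution, by stomach tube.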
For test [6], the system named is Canis familiaris. Put plainly: Salidiuretic activity in the dog measured as concentration of Cl - in urinary excretion (2 animals/dose) at (dose 1.56 mg/Kg, perorally). In kind it is functional, Canis lupus familiaris, Urine. An outline of the steps: as §3
Test [7] is filed under the species Rattus norvegicus. Nature of the test: Saluretic activity in the rat measured as concentration of chloride in urine. In kind it is functional. In outline:
as §1

The species named for test [8] is Rattus norvegicus. Put plainly: Saluretic activity in the rat measured as concentration of K+ in urine. Type of test: functional. In outline:
as §1

The species entered for test [9] is Rattus norvegicus. Put plainly: Effect on Urine flow in rats was evaluated.
The subject of test [10] is Canis familiaris. Put plainly: Diuretic activity in the dog (2 animals/dose) at (dose 6.25 mg/Kg), when administered perorally. In kind it is functional, Canis lupus familiaris, Urine. An outline of the steps:
as §2

For test [11], the system named is Canis familiaris. Put plainly: Sailuric activity in the dog measured as concentration of K+ in urinary excretion (2 animals/dose) at (dose 6.25 mg/Kg, po). In kind it is functional, Canis lupus familiaris, Urine. An outline of the steps:
as §3

For test [12], the system named is Canis familiaris. Nature of the test: Sailuric activity in the dog measured as concentration of Cl - in urinary excretion (2 animals/dose) at (dose 6.25 mg/Kg, po). In kind it is functional, Canis lupus familiaris, Urine. An outline of the steps: as §3
For test [13], the system named is Canis familiaris. Nature of the test: Sailuric activity in the dog measured as concentration of K+ in urinary excretion (2 animals/dose) at (dose 0.78 mg/Kg, po). Type of test: functional, Canis lupus familiaris, Urine. An outline of the steps: as §3
Test [14] deals with Canis familiaris. Nature of the test: Sailuric activity in the dog measured as concentration of Na+ in urinary excretion (2 animals/dose) at (dose 6.25 mg/Kg, po). Type of test: functional, Canis lupus familiaris, Urine. In outline:
as §3

The species entered for test [15] is Rattus norvegicus. Put plainly: Effect on (GFR) glomerular filtration rate in rats was evaluated.
Test [16] concerns Canis familiaris. Put plainly: Sailuric activity in the dog measured as concentration of Na+ in urinary excretion (2 animals/dose) at (dose 0.78 mg/Kg, po). In kind it is functional, Canis lupus familiaris, Urine. In outline:
as §3

Test [17] has as its system Canis familiaris. Nature of the test: Sailuric activity in the dog measured as concentration of Cl - in urinary excretion (2 animals/dose) at (dose 0.78 mg/Kg, po). In kind it is functional, Canis lupus familiaris, Urine. An outline of the steps:
as §2

In the case of `NS(=O)(=O)c1cc(S(=O)(=O)[O-])c(NCCc2ccco2)cc1Cl.[Na+]`, the Saluretic activity in the test on Canis familiaris [1] stood at 0.56 m equiv 6hr-1 kg-1; in the test filed under Rattus norvegicus [2], 4.6 m equiv 5hr-1 kg-1; in the test listed under Rattus norvegicus [7], 6.1 m equiv 5hr-1 kg-1; in the test filed under Rattus norvegicus [8] it was 1.8 m equiv 5hr-1 kg-1. Besides, the Diuretic activity stood at 29.3 ml kg-1 6hr-1 in the test with Canis familiaris [3] and 1.9 mL/kg in the test filed under Rattus norvegicus [5]. In addition, the Saldiuretic activity with Canis familiaris [4] is listed as 0.15 m equiv 6hr-1 kg-1; with Canis familiaris [6], 0.76 m equiv 6hr-1 kg-1.
As for `NS(=O)(=O)c1cc(C(=O)O)c(NCc2ccco2)cc1Cl` [FUROSEMIDE], the Volume in the test listed under Rattus norvegicus [9] amounted to 0.998 mL/min/kg. For the same compound, the Saluretic activity in the test filed under Rattus norvegicus [2] amounted to 4.8 m equiv 5hr-1 kg-1; in the test with Canis familiaris [11], 1.26 m equiv 6hr-1 kg-1; with Canis familiaris [12] it was 6.27 m equiv 6hr-1 kg-1; in the test with Canis familiaris [14], 5.54 m equiv 6hr-1 kg-1; with Canis familiaris [16] it was 1.37 m equiv 6hr-1 kg-1; in the test listed under Rattus norvegicus [7] it was 7.2 m equiv 5hr-1 kg-1. Also, the Saluretic activity in the test listed under Rattus norvegicus [8] stood at 2.6 m equiv 5hr-1 kg-1; in the test with Canis familiaris [17], 1.85 m equiv 6hr-1 kg-1. In addition, the Diuretic activity in the test on Canis familiaris [10] was found to be 69 ml kg-1 6hr-1; in the test listed under Rattus norvegicus [5] it was 4.9 mL/kg. Besides, the Saldiuretic activity with Canis familiaris [13] was 0.5 m equiv 6hr-1 kg-1. Moreover, in the test filed under Rattus norvegicus [15], the GFR is 8.82 mL/min/kg.
